In ChEMBL document CHEMBL2412990, “Synthesis and pharmacological evaluation of new N-phenylpiperazine derivatives designed as homologues of the antipsychotic lead compound LASSBio-579” (Eur J Med Chem, 2013):

Tests used:
[1] = target: T1, D(4) dopamine receptor (Homo sapiens, UniProt P21917); test: Displacement of [3H]-YM-09151-2 from human D4 receptor after 120 mins by liquid scintillation counting
T1 sequence (P21917 whole entry): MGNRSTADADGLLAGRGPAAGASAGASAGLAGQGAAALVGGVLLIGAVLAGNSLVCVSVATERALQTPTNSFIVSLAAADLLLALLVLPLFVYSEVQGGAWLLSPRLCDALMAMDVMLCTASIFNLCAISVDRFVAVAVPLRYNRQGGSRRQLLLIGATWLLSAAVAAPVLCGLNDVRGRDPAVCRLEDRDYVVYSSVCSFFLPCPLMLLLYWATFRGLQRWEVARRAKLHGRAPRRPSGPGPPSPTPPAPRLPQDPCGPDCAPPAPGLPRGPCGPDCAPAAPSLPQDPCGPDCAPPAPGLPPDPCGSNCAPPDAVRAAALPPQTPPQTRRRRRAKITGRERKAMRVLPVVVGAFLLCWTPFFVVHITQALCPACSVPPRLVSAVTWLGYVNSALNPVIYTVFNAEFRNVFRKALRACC

[2] = target: T2, 5-hydroxytryptamine receptor 2C (Homo sapiens, UniProt P28335); test: Displacement of [3H]-mesulergine from human 5HT2C receptor after 60 mins by liquid scintillation counting
T2 sequence (P28335 whole entry): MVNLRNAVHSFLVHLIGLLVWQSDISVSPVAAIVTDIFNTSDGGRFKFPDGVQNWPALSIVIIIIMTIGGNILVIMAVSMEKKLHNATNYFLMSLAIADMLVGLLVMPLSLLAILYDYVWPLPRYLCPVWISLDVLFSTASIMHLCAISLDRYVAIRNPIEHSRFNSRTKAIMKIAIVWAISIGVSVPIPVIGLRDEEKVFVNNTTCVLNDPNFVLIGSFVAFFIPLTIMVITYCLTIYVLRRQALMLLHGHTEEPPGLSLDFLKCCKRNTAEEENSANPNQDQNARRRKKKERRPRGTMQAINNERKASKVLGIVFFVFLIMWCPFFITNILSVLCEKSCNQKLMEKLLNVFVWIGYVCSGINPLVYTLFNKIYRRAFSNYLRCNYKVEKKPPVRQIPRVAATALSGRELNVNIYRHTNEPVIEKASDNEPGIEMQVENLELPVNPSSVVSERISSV

[3] = target: D(2) dopamine receptor (Rattus norvegicus, UniProt P61169); test: Displacement of [3H]-YM-09151-2 from D2 receptor in rat brain striatal membranes after 60 mins by liquid scintillation counting; type: cell membranes, Membrane
Sequence of D(2) dopamine receptor (P61169 whole entry): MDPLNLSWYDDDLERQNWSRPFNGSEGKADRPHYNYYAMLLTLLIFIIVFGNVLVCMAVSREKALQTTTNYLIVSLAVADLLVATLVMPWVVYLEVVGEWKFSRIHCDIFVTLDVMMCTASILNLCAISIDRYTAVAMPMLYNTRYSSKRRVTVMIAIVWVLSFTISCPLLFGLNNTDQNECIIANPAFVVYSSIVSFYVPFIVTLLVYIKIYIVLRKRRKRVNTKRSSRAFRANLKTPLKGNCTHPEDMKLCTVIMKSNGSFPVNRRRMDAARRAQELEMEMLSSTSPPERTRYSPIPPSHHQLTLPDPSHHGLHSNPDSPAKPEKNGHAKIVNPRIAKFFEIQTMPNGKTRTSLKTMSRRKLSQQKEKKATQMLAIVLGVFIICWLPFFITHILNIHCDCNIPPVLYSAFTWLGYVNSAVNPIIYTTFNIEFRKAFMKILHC

[4] = target: T3, 5-hydroxytryptamine receptor 1A (Rattus norvegicus, UniProt P19327); test: Displacement of [3H]-8-OH-DPAT from 5HT1A receptor in rat brain hippocampal membranes after 15 mins by liquid scintillation counting; type: cell membranes, Membrane
T3 sequence (P19327 whole entry): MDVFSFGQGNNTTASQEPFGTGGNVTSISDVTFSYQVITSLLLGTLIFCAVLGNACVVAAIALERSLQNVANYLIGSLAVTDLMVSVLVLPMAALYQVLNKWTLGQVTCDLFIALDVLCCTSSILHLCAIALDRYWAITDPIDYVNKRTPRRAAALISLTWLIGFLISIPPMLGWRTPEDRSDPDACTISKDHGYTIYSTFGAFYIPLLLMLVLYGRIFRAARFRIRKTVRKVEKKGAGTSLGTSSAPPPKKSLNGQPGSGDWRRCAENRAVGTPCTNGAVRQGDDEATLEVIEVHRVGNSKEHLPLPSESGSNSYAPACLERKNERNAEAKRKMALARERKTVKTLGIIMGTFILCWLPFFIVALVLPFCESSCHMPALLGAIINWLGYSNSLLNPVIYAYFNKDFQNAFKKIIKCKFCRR
How it was run: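 Hippocampal membranes, 40 µg protein, incubated with 1 nM [3H]-8-OH-DPAT at 37 °C for 15 min under yellow light. Buffer was 50 mM Tris-HCl pH 7.4 with 1 mM CaCl2, 1 mM MnCl2 and pargyline. Filters were soaked in 0.5% polyethyleneimine. IC50 came from nonlinear regression fitted with one or two sites. Ki by Cheng-Prusoff, using Kd from saturation experiments.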

[5] = target: Muscarinic acetylcholine receptor (Rattus norvegicus) (UniProt P08482+P08483+P08485+P08911+P10980); test: Displacement of [3H]-QNB from muscarinic receptor in rat brain cortical membranes at 30 uM after 60 mins by liquid scintillation counting; type: cell membranes; details: Membrane
How it was run: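 Cortical membranes, 150 µg protein, with 0.1 nM [3H]-QNB in 50 mM Tris-HCl pH 7.4 at room temperature for 60 min. Non-specific binding was defined with atropine sulfate. Samples were diluted with cold 5 mM Tris-HCl, vacuum-filtered on glass fibre filters and counted by liquid scintillation.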

| Structure (SMILES) | Ki [1] [nM] | Ki [2] [nM] | Ki [3] [nM] | Ki [4] [nM] | inhibition [5] [%] |
| --- | --- | --- | --- | --- | --- |
| Clc1ccc(-n2cc(CCCCCN3CCN(c4ccccc4)CC3)cn2)cc1 | 1180 | 7800 | 490 | 160 | 26 |
| Clc1ccc(-n2cc(CCCCN3CCN(c4ccccc4)CC3)cn2)cc1 | 800 | 5900 | 250 | 90 | 2 |
| Clc1ccc(-n2cc(COCCN3CCN(c4ccccc4)CC3)cn2)cc1 | 100 | 8100 | 1900 | 110 | 11 |
| Clc1ccc(-n2cc(CCCN3CCN(c4ccccc4)CC3)cn2)cc1 | 330 | 5100 | 680 | 180 | 39 |
| Clc1ccc(-n2cc(COCCCN3CCN(c4ccccc4)CC3)cn2)cc1 | 1500 | 2800 | 790 | 310 | 28 |
| Clc1ccc(-n2cc(CN3CCN(c4ccccc4)CC3)cn2)cc1 | 180 | 8630 | 390 | 220 | 22 |
